Reference: publication PMC7586065 (Neoplasia (New York, N.Y.), 2020)
Like-named read-outs stand apart in the source and are kept apart here.

Assays:
[1] = system: OCI-LY19; conditions: data in the literature; cited from earlier work
[2] = system: PI3Kγ; conditions: cited from earlier work
[3] = system: Pfeiffer; conditions: data in the literature; cited from earlier work
[4] = system: PI3Kα; conditions: cited from earlier work
[5] = system: WSU-DLCL2; conditions: data in the literature; cited from earlier work
[6] = system: Toledo; conditions: data in the literature; cited from earlier work
[7] = molecular target: PI3Kγ (Mus musculus, UniProt Q9JHG7); assay: Cell-based pAKT AlphaLISA, C5a stimulated RAW264.7 cells
Sequence of PI3Kγ (Q9JHG7 whole entry): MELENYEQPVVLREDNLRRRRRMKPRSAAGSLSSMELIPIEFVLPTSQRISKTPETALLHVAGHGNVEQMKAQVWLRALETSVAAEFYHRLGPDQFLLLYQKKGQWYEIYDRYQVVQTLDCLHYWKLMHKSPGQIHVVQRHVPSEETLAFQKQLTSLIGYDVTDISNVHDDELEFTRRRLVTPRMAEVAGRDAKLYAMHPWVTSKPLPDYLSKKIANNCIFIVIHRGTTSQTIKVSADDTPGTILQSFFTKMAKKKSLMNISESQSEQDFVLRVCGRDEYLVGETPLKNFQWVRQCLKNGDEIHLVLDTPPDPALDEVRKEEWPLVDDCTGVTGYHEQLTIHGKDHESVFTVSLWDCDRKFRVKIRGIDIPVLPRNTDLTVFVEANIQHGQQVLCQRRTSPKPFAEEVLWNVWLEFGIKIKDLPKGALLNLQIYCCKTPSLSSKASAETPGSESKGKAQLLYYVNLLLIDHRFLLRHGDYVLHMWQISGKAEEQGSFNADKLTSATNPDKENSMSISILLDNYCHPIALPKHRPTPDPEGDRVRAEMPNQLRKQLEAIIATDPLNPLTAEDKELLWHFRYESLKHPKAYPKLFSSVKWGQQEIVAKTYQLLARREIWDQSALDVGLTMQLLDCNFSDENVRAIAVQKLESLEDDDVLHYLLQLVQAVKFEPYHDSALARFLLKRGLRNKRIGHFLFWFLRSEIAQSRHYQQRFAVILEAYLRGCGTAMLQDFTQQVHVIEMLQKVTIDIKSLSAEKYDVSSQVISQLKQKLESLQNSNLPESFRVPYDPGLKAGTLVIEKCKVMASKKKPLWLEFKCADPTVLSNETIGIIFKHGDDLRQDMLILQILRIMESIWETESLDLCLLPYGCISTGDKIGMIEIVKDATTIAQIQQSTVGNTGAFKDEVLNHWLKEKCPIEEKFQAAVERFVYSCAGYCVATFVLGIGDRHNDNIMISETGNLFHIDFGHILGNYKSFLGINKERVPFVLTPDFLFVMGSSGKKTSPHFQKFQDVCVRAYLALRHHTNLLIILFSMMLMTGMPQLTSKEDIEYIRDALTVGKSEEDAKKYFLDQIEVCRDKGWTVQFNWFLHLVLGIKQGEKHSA
Procedure, shortened: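 RAW264.7 cells (DMEM, 10% FBS, penicillin/streptomycin, 37 °C) were stimulated with 80 ng/mL C5a for 5 min and given ten test-compound concentrations (0–100 µM) in triplicate. The PI3Kδ comparator used Raji cells stimulated with 3 µg/mL anti-IgM F(ab')2 for 10 min, dosed 0–3000 nM. pAKT was quantified by AlphaLISA, and IC50 was taken from signal–concentration curves.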

[8] = molecular target: PI3Kα (Mus musculus, UniProt P42337); assay: Cell-based pAKT AlphaLISA, IGF-1 stimulated C2C12 cells
Sequence of PI3Kα (P42337 whole entry): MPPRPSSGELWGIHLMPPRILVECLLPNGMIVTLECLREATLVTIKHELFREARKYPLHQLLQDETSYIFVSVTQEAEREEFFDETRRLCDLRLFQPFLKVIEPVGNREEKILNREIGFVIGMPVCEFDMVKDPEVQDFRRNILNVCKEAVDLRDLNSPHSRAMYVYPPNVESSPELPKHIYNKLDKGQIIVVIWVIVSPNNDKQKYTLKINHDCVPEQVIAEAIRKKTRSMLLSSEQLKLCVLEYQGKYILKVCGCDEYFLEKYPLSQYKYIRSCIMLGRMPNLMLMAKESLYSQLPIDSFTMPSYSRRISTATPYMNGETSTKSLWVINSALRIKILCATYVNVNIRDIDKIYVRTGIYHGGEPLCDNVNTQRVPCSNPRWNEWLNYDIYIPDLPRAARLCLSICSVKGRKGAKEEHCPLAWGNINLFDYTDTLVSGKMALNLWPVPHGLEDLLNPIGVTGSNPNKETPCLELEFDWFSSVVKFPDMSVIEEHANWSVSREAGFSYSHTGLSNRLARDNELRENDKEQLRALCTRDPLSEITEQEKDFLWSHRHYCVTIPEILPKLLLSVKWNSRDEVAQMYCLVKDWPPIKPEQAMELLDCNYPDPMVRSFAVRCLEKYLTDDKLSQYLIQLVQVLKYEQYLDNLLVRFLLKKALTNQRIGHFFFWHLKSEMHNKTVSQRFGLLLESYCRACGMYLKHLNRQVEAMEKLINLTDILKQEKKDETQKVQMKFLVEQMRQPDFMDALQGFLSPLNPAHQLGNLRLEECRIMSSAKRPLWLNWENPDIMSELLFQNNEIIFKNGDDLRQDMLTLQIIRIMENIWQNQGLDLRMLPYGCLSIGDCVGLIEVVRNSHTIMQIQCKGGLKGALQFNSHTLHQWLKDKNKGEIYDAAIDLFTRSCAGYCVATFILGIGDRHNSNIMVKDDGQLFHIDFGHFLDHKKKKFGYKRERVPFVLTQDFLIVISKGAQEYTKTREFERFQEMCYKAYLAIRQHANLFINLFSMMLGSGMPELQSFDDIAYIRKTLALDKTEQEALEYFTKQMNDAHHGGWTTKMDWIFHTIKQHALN
Sequence of PI3Kα (P26450 whole entry partner): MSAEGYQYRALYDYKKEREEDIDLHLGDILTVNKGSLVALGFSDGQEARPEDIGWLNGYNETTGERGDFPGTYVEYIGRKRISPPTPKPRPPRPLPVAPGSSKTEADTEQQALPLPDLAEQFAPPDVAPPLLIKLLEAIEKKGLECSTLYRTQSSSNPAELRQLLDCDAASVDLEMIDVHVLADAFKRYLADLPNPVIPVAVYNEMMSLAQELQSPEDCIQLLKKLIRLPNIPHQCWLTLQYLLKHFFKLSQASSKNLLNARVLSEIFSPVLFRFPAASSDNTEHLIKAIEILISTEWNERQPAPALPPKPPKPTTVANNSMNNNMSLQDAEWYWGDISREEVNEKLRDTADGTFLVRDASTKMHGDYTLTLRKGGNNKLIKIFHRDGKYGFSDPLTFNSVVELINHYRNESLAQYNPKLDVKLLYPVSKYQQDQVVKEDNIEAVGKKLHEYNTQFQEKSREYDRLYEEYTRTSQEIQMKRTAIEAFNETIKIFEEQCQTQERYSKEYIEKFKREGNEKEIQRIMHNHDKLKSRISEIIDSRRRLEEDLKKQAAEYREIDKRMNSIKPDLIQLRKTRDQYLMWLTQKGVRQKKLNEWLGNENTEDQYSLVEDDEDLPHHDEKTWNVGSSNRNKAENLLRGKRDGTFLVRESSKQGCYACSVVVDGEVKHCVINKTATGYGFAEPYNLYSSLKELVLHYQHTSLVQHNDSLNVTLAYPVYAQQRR

[9] = system: PI3Kδ signaling; conditions: read-out: EC50 of inhibition of PI3Kδ signaling; cell-based assay; cited from earlier work
[10] = Pharmacokinetics in xenograft model; type: in vivo, SCID mice; conditions: CB17 SCID, mouse, plasma, po
Procedure, shortened: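 CB17 SCID mice bearing subcutaneous SU-DHL-6 tumours received test compound orally once daily in 1% carboxymethylcellulose/0.5% Tween 80. Heparinised blood was drawn predose and at 10, 30, 60, 120, 360, 600 and 1440 min on days 1 and 14. Plasma was spun at 4500 rpm, 10 min, 4 °C, then assayed by LC-MS/MS against a stable-isotope internal standard. Sub-LLOQ values were excluded.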

[11] = 100 mg/kg, 100 mg/kg once daily oral, day 1
[12] = 100 mg/kg, 100 mg/kg once daily oral, day 14
[13] = 200 mg/kg, 200 mg/kg once daily oral, day 1
[14] = 200 mg/kg, 200 mg/kg once daily oral, day 14

For COc1c(OCCCN2CCOCC2)ccc2c1N=C(NC(=O)c1cnc(N)nc1)N1CCN=C21 [Copanlisib], the IC50 [1] is given as 1990 nM, the IC50 [2] is given as […] and the IC50 [3] is given as 0.849 nM. For the same compound, the IC50 [4] was […], the IC50 [5] was 123 nM and the IC50 [6] was 3500 nM.
In the case of CC[C@H](Nc1ncnc2[nH]cnc12)c1nc2cccc(F)c2c(=O)n1-c1ccccc1 [Idelalisib], the IC50 [7] is given as 1120 nM, the IC50 [8] is given as over 30000 nM and the EC50 [9] is given as 8.9 nM. For the same compound, the AUC(0-t) [10, 11] was 6930 ng·h/mL, the AUC(0-t) [10, 12] was 5520 ng·h/mL and the Cmax [10, 11] was 4.17 ± 9.89 µM. It also gave a Cmax [10, 12] of 5.05 ± 6.05 µM, a half-life ([10]; 100 mg/kg, T1/2, 100 mg/kg once daily oral, day 1) of 3.4 ± 2 h and a half-life ([10]; 100 mg/kg, T1/2, 100 mg/kg once daily oral, day 14) of 1.8 ± 0.6 h. It also gave a Tmax [10, 11] of 0.7 ± 0.3 h, a Tmax [10, 12] of 0.4 ± 0.2 h and an AUC(0-t) [10, 13] of 29900 ng·h/mL. The AUC(0-t) [10, 14] was 22400 ng·h/mL, the Cmax [10, 13] was 11.1 µM and the Cmax [10, 14] was 8.09 ± 0.93 µM. For the same compound, the half-life ([10]; 200 mg/kg, T1/2, 200 mg/kg once daily oral, day 1) was 1.9 ± 0.5 h, the half-life ([10]; 200 mg/kg, T1/2, 200 mg/kg once daily oral, day 14) was 4.3 ± 1.1 h and the Tmax [10, 13] was 0.8 ± 0.3 h. The Tmax [10, 14] was 0.7 ± 0.3 h.
